We go through eleven compounds from ChEMBL document CHEMBL1250424, “Design, synthesis and evaluation of 2-amino-4-m-bromoanilino-6-arylmethyl-7H-pyrrolo[2,3-d]pyrimidines as tyrosine kinase inhibitors and antiangiogenic agents” (Bioorg Med Chem, 2010).

The target of test [1] is Epidermal growth factor receptor (Homo sapiens, UniProt P00533). Put plainly: Inhibition of EGFR expressed in human A431 cells. The format is cell-based, A-431.
The target of test [2] is Platelet-derived growth factor receptor beta (Homo sapiens, UniProt P09619). Put plainly: Inhibition of PDGFRbeta expressed in human A431 cells. It counts as cell-based, A-431.
A further test concerns A-431. Put plainly: Cytotoxicity against human A431 cells. The format is functional, cell-based. A digest of the protocol:
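Growth inhibition of A431 cells, which over-express EGFR, measured in culture. Cisplatin was run in each evaluation as the reference standard. Each assay was performed 2-3 times, with 4-5 replicates per assay.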

The nature of test [3]: Antiangiogenic activity in fertilized chicken egg by CAM assay. The format is functional, Gallus gallus.
The target of test [4] is Vascular endothelial growth factor receptor 2 (Homo sapiens, UniProt P35968). Put plainly: Inhibition of VEGFR2 expressed in human A431 cells. The format is cell-based, A-431.

A word on the IC50: it is the concentration that gives 50% inhibition.

Vascular endothelial growth factor receptor 2, sequence (P35968 whole entry): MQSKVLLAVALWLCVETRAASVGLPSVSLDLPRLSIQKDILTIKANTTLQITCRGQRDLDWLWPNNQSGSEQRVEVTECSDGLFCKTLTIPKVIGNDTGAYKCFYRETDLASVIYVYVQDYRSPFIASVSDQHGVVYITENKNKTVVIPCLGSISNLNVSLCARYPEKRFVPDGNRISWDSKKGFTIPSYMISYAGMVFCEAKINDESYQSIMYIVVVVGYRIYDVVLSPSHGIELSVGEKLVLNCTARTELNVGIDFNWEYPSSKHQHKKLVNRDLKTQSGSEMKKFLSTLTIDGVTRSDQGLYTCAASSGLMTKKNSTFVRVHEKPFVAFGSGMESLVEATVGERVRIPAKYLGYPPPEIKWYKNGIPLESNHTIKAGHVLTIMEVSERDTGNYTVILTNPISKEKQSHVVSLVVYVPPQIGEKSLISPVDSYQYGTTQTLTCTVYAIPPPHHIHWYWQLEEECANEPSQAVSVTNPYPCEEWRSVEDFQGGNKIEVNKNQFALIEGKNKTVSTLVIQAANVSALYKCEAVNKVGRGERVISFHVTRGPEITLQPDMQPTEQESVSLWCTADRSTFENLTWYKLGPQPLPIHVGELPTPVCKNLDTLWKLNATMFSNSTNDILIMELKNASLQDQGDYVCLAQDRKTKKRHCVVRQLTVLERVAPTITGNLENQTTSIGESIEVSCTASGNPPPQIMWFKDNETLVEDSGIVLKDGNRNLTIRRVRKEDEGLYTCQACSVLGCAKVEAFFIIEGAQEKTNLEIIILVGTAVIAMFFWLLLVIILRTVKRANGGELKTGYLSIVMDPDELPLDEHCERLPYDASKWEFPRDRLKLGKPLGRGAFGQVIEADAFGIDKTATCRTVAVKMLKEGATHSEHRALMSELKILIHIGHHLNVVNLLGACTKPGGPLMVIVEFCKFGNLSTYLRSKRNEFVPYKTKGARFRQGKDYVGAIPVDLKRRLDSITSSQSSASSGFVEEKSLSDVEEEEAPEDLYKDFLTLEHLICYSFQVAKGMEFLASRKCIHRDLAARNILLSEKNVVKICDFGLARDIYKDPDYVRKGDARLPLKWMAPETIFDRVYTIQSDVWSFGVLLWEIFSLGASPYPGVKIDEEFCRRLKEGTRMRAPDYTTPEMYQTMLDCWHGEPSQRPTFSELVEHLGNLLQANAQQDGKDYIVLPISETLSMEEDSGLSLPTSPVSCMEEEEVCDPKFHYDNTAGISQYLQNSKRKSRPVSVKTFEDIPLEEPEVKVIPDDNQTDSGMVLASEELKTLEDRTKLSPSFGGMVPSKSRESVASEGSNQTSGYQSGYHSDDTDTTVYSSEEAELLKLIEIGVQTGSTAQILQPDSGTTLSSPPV
Platelet-derived growth factor receptor beta, sequence (P09619 whole entry): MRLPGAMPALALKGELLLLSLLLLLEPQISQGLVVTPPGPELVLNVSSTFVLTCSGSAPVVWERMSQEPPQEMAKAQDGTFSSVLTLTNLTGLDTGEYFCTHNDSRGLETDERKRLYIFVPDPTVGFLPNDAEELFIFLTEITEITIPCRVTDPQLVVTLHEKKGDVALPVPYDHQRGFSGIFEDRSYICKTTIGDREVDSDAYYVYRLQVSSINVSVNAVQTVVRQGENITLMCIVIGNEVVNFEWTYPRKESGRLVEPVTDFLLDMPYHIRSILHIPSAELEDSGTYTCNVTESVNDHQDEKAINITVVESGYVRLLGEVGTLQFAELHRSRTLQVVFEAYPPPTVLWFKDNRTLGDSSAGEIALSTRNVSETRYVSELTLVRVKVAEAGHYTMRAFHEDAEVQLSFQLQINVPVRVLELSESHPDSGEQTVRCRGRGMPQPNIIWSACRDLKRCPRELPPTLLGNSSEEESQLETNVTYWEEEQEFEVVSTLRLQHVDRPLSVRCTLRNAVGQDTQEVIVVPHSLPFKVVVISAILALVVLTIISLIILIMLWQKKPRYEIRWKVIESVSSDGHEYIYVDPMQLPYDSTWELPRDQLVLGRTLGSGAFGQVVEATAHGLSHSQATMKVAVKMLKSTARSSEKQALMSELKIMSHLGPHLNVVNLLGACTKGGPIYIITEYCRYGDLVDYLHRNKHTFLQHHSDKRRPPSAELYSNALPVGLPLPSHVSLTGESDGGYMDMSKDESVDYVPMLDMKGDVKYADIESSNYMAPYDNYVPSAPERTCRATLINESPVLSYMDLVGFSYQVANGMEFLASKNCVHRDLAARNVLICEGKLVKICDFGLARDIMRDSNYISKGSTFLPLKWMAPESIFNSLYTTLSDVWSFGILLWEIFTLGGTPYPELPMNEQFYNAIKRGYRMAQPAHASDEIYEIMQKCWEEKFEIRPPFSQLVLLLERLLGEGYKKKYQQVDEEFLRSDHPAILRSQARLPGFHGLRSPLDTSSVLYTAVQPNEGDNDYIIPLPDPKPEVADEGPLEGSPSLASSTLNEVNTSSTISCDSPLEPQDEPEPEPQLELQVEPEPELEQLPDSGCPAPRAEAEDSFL
Epidermal growth factor receptor, sequence (P00533 whole entry): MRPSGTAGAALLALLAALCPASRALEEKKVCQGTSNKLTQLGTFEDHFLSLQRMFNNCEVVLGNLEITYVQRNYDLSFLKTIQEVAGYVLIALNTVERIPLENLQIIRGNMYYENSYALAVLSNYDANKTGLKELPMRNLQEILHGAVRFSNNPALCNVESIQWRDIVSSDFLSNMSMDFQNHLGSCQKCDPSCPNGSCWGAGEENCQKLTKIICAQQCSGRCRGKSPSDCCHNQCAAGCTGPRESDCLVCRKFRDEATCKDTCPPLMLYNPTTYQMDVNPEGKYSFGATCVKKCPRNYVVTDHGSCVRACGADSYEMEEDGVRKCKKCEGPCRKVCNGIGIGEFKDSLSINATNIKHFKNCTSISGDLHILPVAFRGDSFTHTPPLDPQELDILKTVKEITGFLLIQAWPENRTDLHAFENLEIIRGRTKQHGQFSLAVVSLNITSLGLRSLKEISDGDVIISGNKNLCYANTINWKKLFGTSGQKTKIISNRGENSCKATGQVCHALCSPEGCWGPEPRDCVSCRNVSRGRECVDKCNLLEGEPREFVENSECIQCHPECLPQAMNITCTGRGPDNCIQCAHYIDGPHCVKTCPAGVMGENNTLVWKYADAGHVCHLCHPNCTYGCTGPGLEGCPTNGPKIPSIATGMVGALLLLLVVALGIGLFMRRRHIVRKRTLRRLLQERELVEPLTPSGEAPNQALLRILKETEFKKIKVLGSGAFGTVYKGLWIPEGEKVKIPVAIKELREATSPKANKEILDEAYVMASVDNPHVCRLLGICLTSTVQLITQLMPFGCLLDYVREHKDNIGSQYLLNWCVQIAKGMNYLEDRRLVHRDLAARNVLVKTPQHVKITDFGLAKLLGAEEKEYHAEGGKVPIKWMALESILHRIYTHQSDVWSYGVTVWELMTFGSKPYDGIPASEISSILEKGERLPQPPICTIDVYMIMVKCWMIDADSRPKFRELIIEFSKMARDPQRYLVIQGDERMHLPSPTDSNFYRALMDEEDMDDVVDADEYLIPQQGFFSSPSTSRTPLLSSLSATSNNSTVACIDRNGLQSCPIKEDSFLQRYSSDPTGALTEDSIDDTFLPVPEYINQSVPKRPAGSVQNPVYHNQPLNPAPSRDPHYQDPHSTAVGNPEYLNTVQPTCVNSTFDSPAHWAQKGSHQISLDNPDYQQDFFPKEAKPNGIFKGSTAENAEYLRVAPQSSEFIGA

Turning to `Cc1ccccc1Cc1cc2c(Nc3cccc(Br)c3)nc(N)nc2n1C`, the IC50 in test [1] is 12.8 µM; in test [2], over 500 µM; in the test with A-431, 204 µM; in test [3] it was 3 µM; in test [4] it was 116 µM.
The like results for `Cn1c(Cc2ccccc2)cc2c(Nc3cccc(Br)c3)nc(N)nc21` were, in that order, over 200 µM, 2.8 µM, 27.9 µM, 6.22 µM and over 200 µM.
For `CN(c1cccc(Br)c1)c1nc(N)nc2c1cc(Cc1ccccc1)n2C`, the IC50 is 254 µM in test [1]; 71.7 µM in test [2]; 50.9 µM in the test on A-431; 2.6 µM in test [3]; over 200 µM in test [4].
As for `Cc1ccccc1Cc1cc2c(N(C)c3cccc(Br)c3)nc(N)nc2n1C`, the IC50 in test [1] was 1.2 µM; in test [2] it was over 500 µM; with A-431, 226 µM; in test [3] it was 1.6 µM; in test [4], over 200 µM.
For `COc1ccc(OC)c(Cc2cc3c(N(C)c4cccc(Br)c4)nc(N)nc3n2C)c1`, the IC50 in test [1] is 0.5 µM; in test [2] it was over 500 µM; in the test on A-431, 94.1 µM; in test [3], 2.05 µM; in test [4], over 200 µM.
For the compound `Cc1ccccc1Cc1cc2c(N(C)c3cccc(Br)c3)nc(N)nc2[nH]1`, the IC50 in test [1] is 31.2 µM; in test [2] it was 34.8 µM; in the test with A-431 it was over 500 µM; in test [3], 0.93 µM; in test [4], over 200 µM.
In test [4], `Cc1ccccc1Cc1cc2c(Nc3cccc(Br)c3)nc(N)nc2[nH]1` gave an IC50 of 0.25 µM.
As for `CN(c1cccc(Br)c1)c1nc(N)nc2[nH]c(Cc3ccccc3)cc12`, the IC50 is 53.1 µM in test [1]; over 500 µM in test [2]; 45.7 µM with A-431; 1.56 µM in test [3]; 89.2 µM in test [4].
The like results for `COc1ccc(OC)c(Cc2cc3c(Nc4cccc(Br)c4)nc(N)nc3n2C)c1` were, in that order, over 200 µM, 348 µM, 35.6 µM, 3.3 µM and over 200 µM.
`COc1ccc(OC)c(Cc2cc3c(Nc4cccc(Br)c4)nc(N)nc3[nH]2)c1`: the IC50 worked out at 1.32 µM in test [3] and 0.62 µM in test [4].
For `COc1ccc(OC)c(Cc2cc3c(N(C)c4cccc(Br)c4)nc(N)nc3[nH]2)c1`, the IC50 in test [1] is 144 µM; in test [2] it was 1.3 µM; in the test with A-431 it was 197 µM; in test [3], 0.83 µM; in test [4], over 200 µM.
